Read-outs that look alike come from different tables or passages of the source.
Columns and labels:
P. falciparum [1] = conditions: cited from earlier work
P. falciparum [2] = experiment: Stage-specific inhibitory activity on highly-synchronized parasites; type: cell-based, Plasmodium falciparum; conditions: 10-fold IC50, synchronized parasites
HepG2 = experiment: Cytotoxicity on HepG2 cells; type: cell-based; conditions: HepG2, 24 h, MTT
P. falciparum (3D7) = experiment: Anti-plasmodial SYBR green assay, P. falciparum 3D7 blood parasites; type: cell-based, Plasmodium falciparum
[3] = system: L. amazonensis promastigotes; experiment: Anti-leishmanial MTT viability assay, L. amazonensis promastigotes; type: cell-based, Leishmania (L.) amazonensis
P. falciparum [4] = experiment: In vitro association with artesunate; type: cell-based, Plasmodium falciparum; conditions: isobologram analysis
T. cruzi epimastigotes = experiment: Anti-T. cruzi MTT viability assay, epimastigotes; type: cell-based, Trypanosoma cruzi
HepG2 cells = experiment: HepG2 cell morphology by microscopy after treatment; type: cell-based, human; conditions: 24 h, concentration 10-fold higher than IC50 (10 μM)
[5] = system: L. infantum promastigotes; experiment: Anti-leishmanial MTT viability assay, L. infantum promastigotes; type: cell-based, Leishmania (L.) infantum
[6] = system: intracellular L. (L.) amazonensis amastigotes; experiment: Intracellular L.; type: cell-based, Leishmania (L.) amazonensis; conditions: for intracellular parasitism (in words): 6.125, 25, 50 or 100 μM, 24 h; for reduction of the amastigote number over the control group: at higher concentrations, 24 h incubation, infected BALB/c macrophages
Procedure, shortened: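 BALB/c bone-marrow-derived macrophages infected with stationary-phase L. (L.) amazonensis promastigotes (MHOM/BR/1973/M2269) at MOI 10 for 1 h, washed three times with PBS, then held 24 h at 33 °C, 5% CO2. Test compound added at 6.125, 25, 50 or 100 μM for 24 h at 33 °C. Cells washed, MeOH-fixed and stained; amastigotes counted in 300 cells on triplicate coverslips. Percent reduction taken versus untreated infected cells; two independent experiments.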

T. brucei rhodesiense = conditions: cited from earlier work
T. cruzi = conditions: cited from earlier work
Leishmania donovani = conditions: cited from earlier work
[7] = Plasmodium falciparum, 3D7, read-out: P. falciparum (3D7) EC50+/−S.D., 3D7 sensitive strain, SYBR green

Row | Structure (SMILES) | EC50 (P. falciparum (3D7); [7]) [µM] | anti-plasmodial activity against P. falciparum (in words) (P. falciparum (3D7)) | further results
1 | COC(=O)c1cc(Br)c(Br)[nH]1 |  |  | anti-parasitic activity against P. falciparum (P. falciparum [1]): 7.9 µg/mL
2 | O=C(O)c1cc(Br)c(Br)[nH]1 [4,5-dibromo-1H-pyrrole-2-carboxylic acid] |  |  | anti-parasitic activity against P. falciparum (P. falciparum [1]): 5.8 µg/mL
3 | O=C(NCCCCNCCCNC(=O)c1cc(Br)c(Br)[nH]1)c1cc(Br)c(Br)[nH]1 [Compound 1, pseudoceratidine] | 1.1 ± 0.1 |  | stage-specific inhibitory activity (in words) (P. falciparum [2]): inhibitory activity in the early ring stages; HepG2 MDL50+/−S.D. (HepG2): 16 ± 1 (14.6 – 17.4) μM; anti-parasitic activity against L. (L.) amazonensis (in words) [3]: essentially inactive; interaction effect in combination with artesunate (P. falciparum [4]): additive; anti-parasitic activity against T. cruzi (in words) (T. cruzi epimastigotes): essentially inactive; toxicity for HepG2 cells by microscopic morphology (HepG2 cells): not toxic; anti-parasitic activity against L. (L.) infantum (in words) [5]: essentially inactive
4 | CN(CCCCNC(=O)c1cc(Br)c(Br)[nH]1)CCCNC(=O)c1cc(Br)c(Br)[nH]1 [Compound 16, N-Methyl-pseudoceratidine] | 4 ± 1 | still active | 
5 | [N-]=[N+]=NCC(=O)N(CCCCNC(=O)c1cc(Br)c(Br)[nH]1)CCCNC(=O)c1cc(Br)c(Br)[nH]1 [Compound 17] | > 10 | inactive | anti-parasitic activity against L. (L.) amazonensis (in words) [3]: inactive; anti-parasitic activity against T. cruzi (in words) (T. cruzi epimastigotes): inactive; anti-parasitic activity against L. (L.) infantum (in words) [5]: inactive
6 | O=C(NCCCCCNC(=O)c1cc(Br)c(Br)[nH]1)c1cc(Br)c(Br)[nH]1 [Compound 20] | > 10 | inactive | anti-parasitic activity against L. (L.) amazonensis (in words) [3]: active, but considerably less potent; anti-parasitic activity against T. cruzi (in words) (T. cruzi epimastigotes): good anti-parasitic activity
7 | O=C(NCCCCCCCCNC(=O)c1cc(Br)c(Br)[nH]1)c1cc(Br)c(Br)[nH]1 [Compound 21] | > 10 | inactive | 
8 | O=C(NCCCNCCCCNCCCNC(=O)c1cc(Br)c(Br)[nH]1)c1cc(Br)c(Br)[nH]1 [Compound 23] | 1.9 ± 1.2 | as active as pseudoceratidine | intracellular parasitism (in words) [6]: reduced in a dose-dependent manner; reduction of the amastigote number over the control group [6]: approximately 80%; EC50 (P. falciparum (3D7); read-out: P. falciparum (3D7) EC50+/−S.D., 3D7 sensitive strain, SYBR green): 2 ± 1 µM; anti-parasitic activity against L. (L.) amazonensis (in words) [3]: active, but considerably less potent
9 | O=C(NCCCCCCNCCCCCCNC(=O)c1cc(Br)c(Br)[nH]1)c1cc(Br)c(Br)[nH]1 [Compound 25] | 2 ± 1 | as active as pseudoceratidine | 
10 | Cc1ccc(C(=O)NCCCCNCCCNC(=O)c2ccc(C)o2)o1 [Compound 51] |  | completely inactive | 
11 | Nc1ncc(/C=C/CNC(=O)c2cc(Br)c(Br)[nH]2)[nH]1 [Oroidin] |  |  | activity against T. brucei rhodesiense (T. brucei rhodesiense): 17.3 µg/mL; activity against T. cruzi (in words) (T. cruzi): inactive; activity against Leishmania donovani (in words) (Leishmania donovani): inactive; anti-parasitic activity against P. falciparum (P. falciparum [1]): 3.9 µg/mL

Now from value to compound, other results behind:

Row | EC50 (P. falciparum (3D7); [7]) [µM] | Structure (SMILES) | anti-plasmodial activity against P. falciparum (in words) (P. falciparum (3D7)) | further results
12 | > 10 | O=C(NCCSCCNC(=O)c1cc(Br)c(Br)[nH]1)c1cc(Br)c(Br)[nH]1 [Compound 27] | inactive | anti-parasitic activity against L. (L.) amazonensis (in words) [3]: active, but considerably less potent; anti-parasitic activity against T. cruzi (in words) (T. cruzi epimastigotes): weak activity
13 | > 10 | O=C(NCCCCCNC(=O)c1ccc[nH]1)c1ccc[nH]1 [Compound 28] |  | 
14 | > 10 | O=C(NCCCCNCCCNC(=O)c1ccc[nH]1)c1ccc[nH]1 [Compound 29] | completely inactive | 
15 | 7 ± 1 | O=C(NCCCCNCCCNC(=O)c1cc(Br)c[nH]1)c1cc(Br)c[nH]1 [Compound 31, 2,21-debromopseudoceratidine] |  | 
16 | > 10 | O=C(NCCCCNCCCNC(=O)c1cc(Cl)c(Cl)[nH]1)c1cc(Cl)c(Cl)[nH]1 [Compound 33] | completely inactive | 
17 | > 10 | O=C(NCCCCNCCCNC(=O)c1ccc(F)[nH]1)c1ccc(F)[nH]1 [Compound 35] | completely inactive | 
18 | > 10 | O=C(NCCCCNCCCNC(=O)c1cc2ccccc2[nH]1)c1cc2ccccc2[nH]1 [Compound 38] |  | 
19 | > 10 | O=C(NCCCCNCCCNC(=O)c1nc2ccccc2[nH]1)c1nc2ccccc2[nH]1 [Compound 39] |  | 
20 | > 10 | O=C(NCCCCNCCCNC(=O)c1ccc(Br)s1)c1ccc(Br)s1 [Compound 42] |  | intracellular parasitism (in words) [6]: reduced in a dose-dependent manner; reduction of the amastigote number over the control group [6]: approximately 80%; anti-parasitic activity against L. (L.) amazonensis (in words) [3]: active, but considerably less potent
21 | > 10 | Cc1ccc(C(=O)NCCCCNCCCNC(=O)c2ccc(C)s2)s1 [Compound 43] |  | 
22 | > 10 | O=C(NCCCCNCCCNC(=O)c1cccc(Cl)n1)c1cccc(Cl)n1 [Compound 46] |  | 
23 | > 10 | Cc1cccc(C(=O)NCCCCNCCCNC(=O)c2cccc(C)n2)n1 [Compound 47] |  | 
24 | 3 ± 1 | O=C(NCCCCNCCCNC(=O)c1cc(Br)c(Br)o1)c1cc(Br)c(Br)o1 [Compound 50] |  | intracellular parasitism (in words) [6]: reduced in a dose-dependent manner; reduction of the amastigote number over the control group [6]: approximately 80%; anti-parasitic activity against L. (L.) amazonensis (in words) [3]: active, but considerably less potent
